Laboratory results from ChEMBL document CHEMBL1641417, “Cytotoxicity and topoisomerase I/II inhibition of glycosylated 2-phenyl-indoles, 2-phenyl-benzo[b]thiophenes and 2-phenyl-benzo[b]furans” (Bioorg Med Chem, 2011).
Calls of active or inactive are those of the source. The rule behind the calls is not given here.

Legend:
[1] = Cytotoxicity against mouse NIH/3T3 cells after 3 days by MTS assay; format: cell-based; conditions: NIH3T3, 72 h
How it was run: (§1)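 Non-tumour cells were CRL-7761 human skin, Vero monkey kidney (DMEM high glucose, 5% FBS, 10 mM HEPES) and NIH/3T3 mouse (DMEM, 10% calf serum). Cells were seeded, left 24 h, then switched to serum-free DMEM-F12 with albumin, transferrin and insulin, with or without compound. Exposure was 3 days at 37 °C.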

[2] = molecular target: DNA topoisomerase 2-alpha (Homo sapiens) (UniProt P11388); assay: Inhibition of human recombinant DNA topoisomerase 2alpha-mediated DNA cleavage assessed as decrease in relaxation of supercoiled plasmid substrate DNA at 20 uM after 30 mins by agarose gel electrophoresis
Sequence of DNA topoisomerase 2-alpha (Homo sapiens) (P11388 whole entry): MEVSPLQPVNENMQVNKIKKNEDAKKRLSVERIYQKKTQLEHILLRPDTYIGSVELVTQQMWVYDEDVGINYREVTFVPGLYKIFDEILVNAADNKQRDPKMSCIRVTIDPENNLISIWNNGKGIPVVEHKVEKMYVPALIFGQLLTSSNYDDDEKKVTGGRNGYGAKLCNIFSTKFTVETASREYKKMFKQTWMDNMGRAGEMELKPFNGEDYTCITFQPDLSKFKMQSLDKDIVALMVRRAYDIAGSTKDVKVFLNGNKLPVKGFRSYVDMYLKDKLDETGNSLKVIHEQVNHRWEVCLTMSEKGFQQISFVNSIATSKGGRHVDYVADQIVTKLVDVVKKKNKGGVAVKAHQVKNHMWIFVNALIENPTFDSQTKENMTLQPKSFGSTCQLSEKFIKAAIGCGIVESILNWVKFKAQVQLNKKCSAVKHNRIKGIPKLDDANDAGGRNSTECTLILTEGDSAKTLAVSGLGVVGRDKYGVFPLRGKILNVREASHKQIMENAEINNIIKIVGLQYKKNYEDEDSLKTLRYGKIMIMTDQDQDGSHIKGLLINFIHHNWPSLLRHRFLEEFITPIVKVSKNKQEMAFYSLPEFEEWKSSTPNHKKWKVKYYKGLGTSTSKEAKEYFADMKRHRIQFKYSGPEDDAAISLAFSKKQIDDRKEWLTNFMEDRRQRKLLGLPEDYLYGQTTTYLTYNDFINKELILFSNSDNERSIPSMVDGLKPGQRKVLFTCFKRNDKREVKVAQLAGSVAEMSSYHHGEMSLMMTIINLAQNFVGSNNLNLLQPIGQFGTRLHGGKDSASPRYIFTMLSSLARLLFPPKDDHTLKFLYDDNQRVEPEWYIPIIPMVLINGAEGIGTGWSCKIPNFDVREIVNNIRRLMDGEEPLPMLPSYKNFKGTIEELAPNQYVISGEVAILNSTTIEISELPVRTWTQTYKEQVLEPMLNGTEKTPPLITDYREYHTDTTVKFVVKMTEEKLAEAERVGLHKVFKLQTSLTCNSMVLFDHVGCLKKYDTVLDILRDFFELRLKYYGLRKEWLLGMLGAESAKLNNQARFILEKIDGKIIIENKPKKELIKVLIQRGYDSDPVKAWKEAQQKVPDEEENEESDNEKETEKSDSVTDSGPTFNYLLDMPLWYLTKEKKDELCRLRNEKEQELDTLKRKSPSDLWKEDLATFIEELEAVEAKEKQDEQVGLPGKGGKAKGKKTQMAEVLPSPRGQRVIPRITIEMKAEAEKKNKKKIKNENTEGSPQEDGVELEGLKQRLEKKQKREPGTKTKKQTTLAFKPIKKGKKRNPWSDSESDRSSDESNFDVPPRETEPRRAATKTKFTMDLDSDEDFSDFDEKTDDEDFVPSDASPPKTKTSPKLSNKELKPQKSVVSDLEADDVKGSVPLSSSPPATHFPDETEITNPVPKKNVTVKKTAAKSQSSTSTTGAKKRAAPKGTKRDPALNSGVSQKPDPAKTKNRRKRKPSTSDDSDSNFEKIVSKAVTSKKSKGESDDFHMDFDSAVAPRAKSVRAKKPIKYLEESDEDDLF

[3] = molecular target: T1, DNA topoisomerase 1 (Homo sapiens) (UniProt P11387); assay: Inhibition of human recombinant DNA topoisomerase 1-mediated DNA cleavage assessed as decrease in relaxation of supercoiled plasmid substrate DNA at 5 uM after 30 mins by agarose gel electrophoresis
T1 sequence (whole entry): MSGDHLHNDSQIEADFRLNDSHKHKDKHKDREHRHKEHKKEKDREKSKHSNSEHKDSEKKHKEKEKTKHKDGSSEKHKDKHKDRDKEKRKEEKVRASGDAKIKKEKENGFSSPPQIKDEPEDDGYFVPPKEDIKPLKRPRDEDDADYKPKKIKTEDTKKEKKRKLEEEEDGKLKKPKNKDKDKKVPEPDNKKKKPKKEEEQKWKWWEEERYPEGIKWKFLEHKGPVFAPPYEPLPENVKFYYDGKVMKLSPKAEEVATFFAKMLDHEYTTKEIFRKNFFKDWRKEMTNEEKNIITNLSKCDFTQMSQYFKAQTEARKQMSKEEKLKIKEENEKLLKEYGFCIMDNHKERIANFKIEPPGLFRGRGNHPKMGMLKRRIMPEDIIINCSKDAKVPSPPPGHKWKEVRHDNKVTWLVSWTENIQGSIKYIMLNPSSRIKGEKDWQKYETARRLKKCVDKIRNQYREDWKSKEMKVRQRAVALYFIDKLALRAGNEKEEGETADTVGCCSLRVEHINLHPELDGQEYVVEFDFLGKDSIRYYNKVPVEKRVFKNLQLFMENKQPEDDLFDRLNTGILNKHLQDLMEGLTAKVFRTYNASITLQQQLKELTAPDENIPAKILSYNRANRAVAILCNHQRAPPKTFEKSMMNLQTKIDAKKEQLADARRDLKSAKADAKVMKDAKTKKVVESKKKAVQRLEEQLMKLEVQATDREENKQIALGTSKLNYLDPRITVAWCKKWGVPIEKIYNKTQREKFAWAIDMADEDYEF

HT-29 [4] = assay: Cytotoxicity against human HT-29 cells after 72 hrs by MTS assay; conditions: HT-29, 72 h
[5] = Cytotoxicity against human CRL7761 cells after 3 days by MTS assay; format: cell-based; conditions: 72 h; how it was run: as §1
MCF7 [6] = assay: Cytotoxicity against human MCF7 cells after 72 hrs by MTS assay; conditions: MCF7, 72 h
HT-29 [7] = assay: Cytotoxicity against human HT-29 cells assessed as cell viability at 20 uM after 24 hrs by MTS assay; format: functional; conditions: HT-29, 24 h, read-out: Activity
HT-29 [8] = assay: Cytotoxicity against human HT-29 cells assessed as cell viability at 25 uM after 72 hrs by MTS assay; conditions: HT-29, 72 h
HepG2 [9] = assay: Cytotoxicity against human HepG2 cells after 72 hrs by MTS assay; conditions: HepG2, 72 h
HepG2 [10] = assay: Cytotoxicity against human HepG2 cells assessed as cell viability at 25 uM after 24 hrs by MTS assay; format: functional; conditions: HepG2, 24 h, read-out: Activity
Vero = assay: Cytotoxicity against african green monkey Vero cells after 3 days by MTS assay; format: cell-based; conditions: Chlorocebus sabaeus, 72 h; how it was run: as §1
MCF7 [11] = assay: Cytotoxicity against human MCF7 cells assessed as cell viability at 20 uM after 72 hrs by MTS assay; conditions: MCF7, 72 h, read-out: Activity
HepG2 [12] = assay: Cytotoxicity against human HepG2 cells assessed as cell viability at 16 uM after 72 hrs by MTS assay; conditions: HepG2, 72 h, read-out: Activity
[13] = molecular target: DNA topoisomerase 2-alpha (Homo sapiens) (UniProt P11388); assay: Induction of poisoning activity in human recombinant DNA topoisomerase 2alpha assessed as enhancement of in relaxation of supercoiled plasmid substrate DNA at 100 uM after 30 mins by agarose gel electrophoresis
How it was run: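 For topo IIα cleavage, 0.25 µg supercoiled pRYG was incubated with 4 units of human topoisomerase IIα (p170) in Tris buffer with 2 mM ATP and 10 mM MgCl2 for 30 min at 37 °C. Workup was SDS stop, proteinase K, extraction and agarose electrophoresis. Poisoning was judged by appearance of a linear DNA band.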

[14] = molecular target: T1, DNA topoisomerase 1 (Homo sapiens); assay: Induction of poisoning activity in human recombinant DNA topoisomerase 1 assessed as enhancement of in relaxation of supercoiled plasmid substrate DNA at 75 to 100 uM after 30 mins by agarose gel electrophoresis
How it was run: (§2)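 In the topo I cleavage (poison) assay, the relaxation format was used with 6 units of enzyme for 30 min at 37 °C. Reactions were stopped with SDS, digested with proteinase K and CIA-extracted. DNA was run on 1% agarose with and without ethidium bromide. Poisoning was scored by the presence of the nicked open-circular band, referenced to camptothecin.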

Nucleic Acid = assay: Binding affinity to DNA by ethidium bromide staining-based FID assay; parameters: concentration or dose not given beside the values
HT-29 [15] = assay: Cytotoxicity against human HT-29 cells at 25 uM after 72 hrs by MTS assay
HepG2 [16] = assay: Cytotoxicity against human HepG2 cells at 25 uM after 72 hrs by MTS assay
[17] = molecular target: DNA topoisomerase 2-alpha (Homo sapiens) (UniProt P11388); assay: Inhibition of human recombinant DNA topoisomerase 2alpha-mediated DNA cleavage assessed as decrease in relaxation of supercoiled plasmid substrate DNA at 40 uM after 30 mins by agarose gel electrophoresis
[18] = molecular target: T1, DNA topoisomerase 1 (Homo sapiens); assay: Induction of poisoning activity in human recombinant DNA topoisomerase 1 assessed as enhancement of in relaxation of supercoiled plasmid substrate DNA at 25 to 50 uM after 30 mins by agarose gel electrophoresis; how it was run: as §2
[19] = molecular target: T1, DNA topoisomerase 1 (Homo sapiens); assay: Induction of poisoning activity in human recombinant DNA topoisomerase 1 assessed as enhancement of in relaxation of supercoiled plasmid substrate DNA at 100 uM after 30 mins by agarose gel electrophoresis; how it was run: as §2
MCF7 [20] = assay: Cytotoxicity against human MCF7 cells at 25 uM after 72 hrs by MTS assay
[21] = molecular target: T1, DNA topoisomerase 1 (Homo sapiens); assay: Inhibition of human recombinant DNA topoisomerase 1-mediated DNA cleavage assessed as decrease in relaxation of supercoiled plasmid substrate DNA at 40 uM after 30 mins by agarose gel electrophoresis
[22] = molecular target: DNA topoisomerase 2-alpha (Homo sapiens) (UniProt P11388); assay: Inhibition of human recombinant DNA topoisomerase 2alpha-mediated DNA cleavage assessed as decrease in relaxation of supercoiled plasmid substrate DNA at 100 uM after 30 mins by agarose gel electrophoresis
MCF7 [23] = assay: Cytotoxicity against human MCF7 cells assessed as cell viability at 25 uM after 72 hrs by MTS assay; conditions: MCF7, 72 h
[24] = molecular target: T1, DNA topoisomerase 1 (Homo sapiens); assay: Inhibition of human recombinant DNA topoisomerase 1-mediated DNA cleavage assessed as decrease in relaxation of supercoiled plasmid substrate DNA at 100 uM after 30 mins by agarose gel electrophoresis
HepG2 [25] = assay: Cytotoxicity against human HepG2 cells assessed as cell viability at 25 uM after 72 hrs by MTS assay; conditions: HepG2, 72 h

Row | Compound | IC50 [1] | inhibition [2] | inhibition [3] | IC50 (HT-29 [4]) | IC50 [5] | IC50 (MCF7 [6]) | viability at 20 µM (HT-29 [7]) | viability at 25 µM (HT-29 [8]) | IC50 (HepG2 [9]) | viability at 25 µM (HepG2 [10]) | IC50 (Vero) | viability at 20 µM (MCF7 [11]) | viability at 16 µM (HepG2 [12]) | Activity [13] | further results
1 | COc1cccc2c1C(=O)c1c(O)c3c(c(O)c1C2=O)C[C@@](O)(C(=O)CO)C[C@@H]3O[C@H]1C[C@H](N)[C@H](O)[C@H](C)O1 [DOXORUBICIN] | 3.5 µM | inactive | Active | 0.6 µM | > 25 µM | 16.8 µM | 43% | 43% | 1 µM | 8% | 10.4 µM | 47% | 8% | inactive | 
2 | Cc1ccc(S(=O)(=O)n2c(-c3ccccc3)c(C#CCO[C@H]3C[C@H](N)[C@H](O)[C@H](C)O3)c3ccccc32)cc1 | 5 µM | inactive |  | 6.3 µM | 16.5 µM | 4.8 µM |  | < 1% | 5.9 µM | < 1% | 10.2 µM |  |  | inactive | Activity [14]: inactive; Activity (Nucleic Acid): 47.9%; Activity (HT-29 [15]): 100%; Activity (HepG2 [16]): 100%; inhibition [17]: Active; Activity [18]: inactive; Activity [19]: inactive; Activity (MCF7 [20]): 100%; inhibition [21]: inactive; inhibition [22]: 101%; viability at 25 µM (MCF7 [23]): < 1%; inhibition [24]: 80.1%
3 | COc1cccc2c1C(=O)c1c(O)c3c(c(O)c1C2=O)C[C@@](O)(C(C)=O)C[C@@H]3O[C@H]1C[C@H](N)[C@H](O)[C@H](C)O1 [DAUNORUBICIN] | 1.8 µM | inactive | Active | 0.4 µM | 10.5 µM | 5.5 µM | 11% | 11% | 0.7 µM |  | 2.5 µM | 2% | 2% |  | viability at 25 µM (HepG2 [25]): 2%
